From ChEMBL document CHEMBL1151853, “Synthesis, configurational stability and stereochemical biological evaluations of (S)- and (R)-5-hydroxythalidomides” (Bioorg Med Chem Lett, 2009)
Calls of active or inactive are those of the source. No cut-off for these calls is given here.

Legend:
MCF7 = assay: Cytotoxicity against human MCF7 cells assessed as cell viability at 100 ug/ml after 72 hrs by MTT assay; assay type: functional; details: MCF7, 72 h, read-out: Activity
[1] = Stability assessed as half life at pH 7.23; assay type: physicochemical; details: buffer
HUVEC [2] = assay: Antiangiogenic activity against VEGF-induced HUVEC assessed as tube area at 100 uM after 11 days by BCIP/NBT visualization assay; assay type: functional, Homo sapiens
Outline: (§1)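 HUVECs co-cultured with fibroblasts (angiogenesis kit) grown with test drug at 30 or 100 μM plus VEGF-A 10 ng/ml for 11 days. Fixed in 70% ethanol, then mouse anti-human CD31 (1:4000, 1 h, 37 °C) and AP-conjugated goat anti-mouse IgG (1:500, 1 h, 37 °C), developed with BCIP/NBT. Mean ± S.E.M.; VEGF n = 9, VEGF + compound n = 3; Dunnett's test versus VEGF.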

[3] = Cytotoxicity against human HS-Sultan cells assessed as cell viability at 100 ug/ml after 72 hrs by MTT assay; assay type: functional; details: read-out: Activity
KB = assay: Cytotoxicity against human KB cells assessed as cell viability at 100 ug/ml after 72 hrs by MTT assay; assay type: functional; details: read-out: Activity
IM-9 = assay: Cytotoxicity against human IM9 cells assessed as cell viability at 100 ug/ml after 72 hrs by MTT assay; assay type: functional; details: IM-9, 72 h, read-out: Activity
[4] = Stability assessed as half life at pH 8.78; assay type: physicochemical; details: buffer
[5] = Stability assessed as half life at pH 6.24; assay type: physicochemical; details: buffer
HUVEC [6] = assay: Antiangiogenic activity against VEGF-induced HUVEC assessed as tube joint at 100 uM after 11 days after 11 days by BCIP/NBT visualization assay; assay type: functional, cell-based; details: Homo sapiens; outline: as §1
HUVEC [7] = assay: Antiangiogenic activity against VEGF-induced HUVEC assessed as tube length at 100 uM after 11 days after 11 days by BCIP/NBT visualization assay; assay type: functional, cell-based; details: Homo sapiens; outline: as §1
HUVEC [8] = assay: Antiangiogenic activity against VEGF-induced HUVEC assessed as tube path at 100 uM after 11 days after 11 days by BCIP/NBT visualization assay; assay type: functional, cell-based; details: Homo sapiens; outline: as §1

SMILES	viability at 100 µg/mL (MCF7) [%]	half-life [1] [h]	Activity (HUVEC [2]) [%]	viability at 100 µg/mL [3] [%]	viability at 100 µg/mL (KB) [%]	viability at 100 µg/mL (IM-9) [%]	half-life [4] [h]	half-life [5] [h]	Activity (HUVEC [6])	Activity (HUVEC [7])	Activity (HUVEC [8])
O=C1CC[C@H](N2C(=O)c3ccccc3C2=O)C(=O)N1	81.3	5.1	<60	88.6	95.6	93.5	2.6	27.8	–	–	–
O=C1CC[C@@H](N2C(=O)c3ccccc3C2=O)C(=O)N1	89.8	–	>70	75.6	96.9	87.1	–	–	inactive	inactive	inactive
O=C1CCC(N2C(=O)c3ccccc3C2=O)C(=O)N1 (racemic) [THALIDOMIDE]	86.5	–	<60	85.9	92.2	107	–	–	inactive	inactive	inactive
